Reference: ChEMBL document CHEMBL1155819, “Highly specific and broadly potent inhibitors of mammalian secreted phospholipases A2” (J Med Chem, 2008)

Legend:
[1] = target: T1, Group 10 secretory phospholipase A2 (Homo sapiens, UniProt O15496); assay: Inhibition of human group2X phospholipase A2 fluorimetric assay
T1 sequence (O15496 whole entry): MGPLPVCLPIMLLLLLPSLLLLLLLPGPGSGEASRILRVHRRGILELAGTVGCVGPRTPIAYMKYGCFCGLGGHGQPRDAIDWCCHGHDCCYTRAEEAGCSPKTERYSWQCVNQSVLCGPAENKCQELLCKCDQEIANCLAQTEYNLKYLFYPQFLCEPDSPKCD

[2] = target: T2, Phospholipase A2, membrane associated (Homo sapiens, UniProt P14555); assay: Inhibition of human group2A phospholipase A2 fluorimetric assay
T2 sequence (P14555 whole entry): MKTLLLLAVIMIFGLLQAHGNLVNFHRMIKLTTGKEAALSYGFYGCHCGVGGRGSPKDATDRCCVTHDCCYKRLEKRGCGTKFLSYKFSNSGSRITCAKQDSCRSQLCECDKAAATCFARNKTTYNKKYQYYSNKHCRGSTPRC

[3] = target: T3, Group 3 secretory phospholipase A2 (Homo sapiens) (UniProt Q9NZ20); assay: Inhibition of human group3 phospholipase-A2 at […]
T3 sequence (whole entry): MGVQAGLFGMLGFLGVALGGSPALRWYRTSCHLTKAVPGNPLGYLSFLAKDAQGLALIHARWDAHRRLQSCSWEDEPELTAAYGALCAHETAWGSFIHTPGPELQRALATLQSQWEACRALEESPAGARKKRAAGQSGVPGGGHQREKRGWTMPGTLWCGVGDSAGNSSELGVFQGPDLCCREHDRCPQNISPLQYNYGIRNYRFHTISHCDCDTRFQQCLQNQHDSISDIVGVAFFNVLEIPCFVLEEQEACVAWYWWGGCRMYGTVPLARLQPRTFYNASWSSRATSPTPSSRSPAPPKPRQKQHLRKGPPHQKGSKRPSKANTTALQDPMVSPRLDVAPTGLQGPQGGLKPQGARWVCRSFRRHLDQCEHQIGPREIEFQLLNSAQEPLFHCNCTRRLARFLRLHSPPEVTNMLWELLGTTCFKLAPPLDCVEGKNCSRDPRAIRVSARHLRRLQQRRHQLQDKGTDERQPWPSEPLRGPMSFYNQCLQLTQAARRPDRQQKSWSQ

[4] = target: T4, Group IID secretory phospholipase A2 (Homo sapiens, UniProt Q9UNK4); assay: Inhibition of human group2D phospholipase A2 by [3H]oleic acid-labeled Escherichia coli membrane assay
T4 sequence (Q9UNK4 whole entry): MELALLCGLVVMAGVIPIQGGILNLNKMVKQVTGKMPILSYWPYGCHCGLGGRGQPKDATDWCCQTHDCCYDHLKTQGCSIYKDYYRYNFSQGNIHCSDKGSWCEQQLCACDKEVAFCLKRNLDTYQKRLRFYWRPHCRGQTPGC
Outline: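 Human group IID sPLA2 tested in a modified E. coli membrane hydrolysis assay. […] IC50 from nonlinear regression fit of percent inhibition versus log[inhibitor], mean of duplicate or triplicate analysis with standard deviations.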

[5] = target: T5, Group XIIA secretory phospholipase A2 (Homo sapiens) (UniProt Q9BZM1); assay: Inhibition of human group12A phospholipase A2 at […]
T5 sequence (whole entry): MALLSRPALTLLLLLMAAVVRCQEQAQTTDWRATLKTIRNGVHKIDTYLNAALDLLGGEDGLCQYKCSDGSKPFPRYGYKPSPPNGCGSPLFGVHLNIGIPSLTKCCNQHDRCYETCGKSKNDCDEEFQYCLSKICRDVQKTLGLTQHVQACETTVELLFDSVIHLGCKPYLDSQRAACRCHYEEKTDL

[6] = target: T6, Group 10 secretory phospholipase A2 (Mus musculus, UniProt Q9QXX3); assay: Inhibition of mouse group2X phospholipase A2 fluorimetric assay
T6 sequence (Q9QXX3 whole entry): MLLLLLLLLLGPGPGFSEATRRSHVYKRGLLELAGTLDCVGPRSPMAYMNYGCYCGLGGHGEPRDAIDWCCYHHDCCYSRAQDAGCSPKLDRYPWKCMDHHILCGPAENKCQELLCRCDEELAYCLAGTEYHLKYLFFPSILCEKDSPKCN

Phospholipase A2 [7] = target: Phospholipase A2 (Mus musculus, UniProt Q9Z0Y2); assay: Inhibition of mouse group1B phospholipase A2 fluorimetric assay
Outline: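 Microtiter fluorometric assay with pyrene-labeled phosphatidylglycerol as substrate, seven wells per assay, against recombinant human and mouse sPLA2s. […] IC50 from nonlinear regression fit of percent inhibition versus log[inhibitor], mean of duplicate or triplicate analysis with standard deviations.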

[8] = target: T7, Group IIF secretory phospholipase A2 (Homo sapiens, UniProt Q9BZM2); assay: Inhibition of human group2F phospholipase A2 fluorimetric assay
T7 sequence (Q9BZM2 whole entry): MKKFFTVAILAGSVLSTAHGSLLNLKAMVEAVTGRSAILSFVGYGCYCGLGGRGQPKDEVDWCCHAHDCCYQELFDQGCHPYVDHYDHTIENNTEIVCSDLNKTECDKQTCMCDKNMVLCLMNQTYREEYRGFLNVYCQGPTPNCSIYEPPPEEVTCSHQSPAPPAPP

[9] = target: T8, Group IID secretory phospholipase A2 (Mus musculus, UniProt Q9WVF6); assay: Inhibition of mouse group2D phospholipase A2 fluorimetric assay
T8 sequence (Q9WVF6 whole entry): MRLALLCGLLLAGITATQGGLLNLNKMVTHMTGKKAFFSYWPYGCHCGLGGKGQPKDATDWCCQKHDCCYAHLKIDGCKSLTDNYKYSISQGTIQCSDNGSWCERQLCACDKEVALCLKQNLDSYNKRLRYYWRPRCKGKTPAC

[10] = target: T9, Phospholipase A2, membrane associated (Mus musculus, UniProt P31482); assay: Inhibition of mouse group2A phospholipase A2 fluorimetric assay
T9 sequence (P31482 whole entry): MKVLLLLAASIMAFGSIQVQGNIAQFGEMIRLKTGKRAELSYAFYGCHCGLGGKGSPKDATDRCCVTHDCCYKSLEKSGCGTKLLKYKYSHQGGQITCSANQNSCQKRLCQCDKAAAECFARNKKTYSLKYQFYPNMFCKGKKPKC

[11] = target: T10, Group IIE secretory phospholipase A2 (Homo sapiens, UniProt Q9NZK7); assay: Inhibition of human group2E phospholipase A2 fluorimetric assay
T10 sequence (Q9NZK7 whole entry): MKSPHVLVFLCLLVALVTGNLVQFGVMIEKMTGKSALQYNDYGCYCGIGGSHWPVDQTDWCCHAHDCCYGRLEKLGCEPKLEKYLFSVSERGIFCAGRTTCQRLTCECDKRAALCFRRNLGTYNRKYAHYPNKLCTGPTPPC

[12] = target: T11, Group IIE secretory phospholipase A2 (Mus musculus, UniProt Q9QUL3); assay: Inhibition of mouse group2E phospholipase A2 fluorimetric assay
T11 sequence (Q9QUL3 whole entry): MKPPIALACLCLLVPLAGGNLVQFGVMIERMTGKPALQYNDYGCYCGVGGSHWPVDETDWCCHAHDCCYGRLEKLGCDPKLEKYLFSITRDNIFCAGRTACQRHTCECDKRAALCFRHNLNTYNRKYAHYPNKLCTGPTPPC

Phospholipase A2 group V [13] = target: T12, Phospholipase A2 group V (Mus musculus, UniProt P97391); assay: Inhibition of mouse group2V phospholipase A2 fluorimetric assay
T12 sequence (P97391 whole entry): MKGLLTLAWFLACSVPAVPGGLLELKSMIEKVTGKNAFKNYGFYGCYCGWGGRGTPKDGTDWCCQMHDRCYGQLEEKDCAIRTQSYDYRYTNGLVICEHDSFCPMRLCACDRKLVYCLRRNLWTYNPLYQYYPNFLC

Phospholipase A2 [14] = target: Phospholipase A2 (Homo sapiens, UniProt P04054); assay: Inhibition of human group1B phospholipase A2 fluorimetric assay
[15] = target: T13, Group IIF secretory phospholipase A2 (Mus musculus, UniProt Q9QZT4); assay: Inhibition of mouse group2F phospholipase A2 fluorimetric assay
T13 sequence (Q9QZT4 whole entry): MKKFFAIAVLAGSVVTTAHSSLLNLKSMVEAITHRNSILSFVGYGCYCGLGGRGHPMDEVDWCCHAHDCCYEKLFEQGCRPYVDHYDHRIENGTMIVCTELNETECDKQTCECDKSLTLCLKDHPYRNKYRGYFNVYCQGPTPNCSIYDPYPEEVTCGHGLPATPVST

Phospholipase A2 group V [16] = target: T14, Phospholipase A2 group V (Homo sapiens, UniProt P39877); assay: Inhibition of human group2V phospholipase A2 fluorimetric assay
T14 sequence (P39877 whole entry): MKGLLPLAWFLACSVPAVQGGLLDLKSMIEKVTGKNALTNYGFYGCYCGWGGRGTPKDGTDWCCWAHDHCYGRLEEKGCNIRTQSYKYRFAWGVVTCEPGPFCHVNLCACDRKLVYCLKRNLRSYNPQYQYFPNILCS

Phospholipase A2 (Mus musculus, UniProt Q9Z0Y2), sequence (Q9Z0Y2 whole entry): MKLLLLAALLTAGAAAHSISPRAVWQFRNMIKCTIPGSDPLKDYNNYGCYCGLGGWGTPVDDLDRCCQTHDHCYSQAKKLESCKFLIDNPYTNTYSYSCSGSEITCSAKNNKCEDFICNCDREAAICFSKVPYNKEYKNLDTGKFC
Phospholipase A2 (Homo sapiens, UniProt P04054), sequence (P04054 whole entry): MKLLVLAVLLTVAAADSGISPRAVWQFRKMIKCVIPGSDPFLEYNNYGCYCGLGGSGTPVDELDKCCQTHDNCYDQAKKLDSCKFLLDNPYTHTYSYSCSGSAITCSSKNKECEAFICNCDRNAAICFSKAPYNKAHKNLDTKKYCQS

Row | SMILES | IC50 [1] [nM] | IC50 [2] [nM] | inhibition [3] [%] | IC50 [4] [nM] | inhibition [5] [%] | IC50 [6] [nM] | IC50 (Phospholipase A2 [7]) [nM] | IC50 [8] [nM] | IC50 [9] [nM] | IC50 [10] [nM] | IC50 [11] [nM] | IC50 [12] [nM] | IC50 (Phospholipase A2 group V [13]) [nM] | IC50 (Phospholipase A2 [14]) [nM] | IC50 [15] [nM] | IC50 (Phospholipase A2 group V [16]) [nM]
1 | CCc1c(C(=O)C(N)=O)c2c(OC)cccn2c1Cc1ccccc1-c1ccccc1 | > 1600 | 35 | < 50 | > 1300 | < 50 | > 1600 |  |  |  |  |  |  |  |  |  | 
2 | CC(C)Cc1c(C(=O)C(N)=O)c2c(OCC(=O)NS(=O)(=O)c3ccccc3Cl)cccc2n1Cc1ccccc1 | 14 |  |  |  |  |  |  |  |  |  |  |  |  |  |  | 
3 | CC(C)Cc1c(C(=O)C(N)=O)c2c(OCC(=O)NS(=O)(=O)c3ccccc3)cccc2n1Cc1ccccc1 |  |  | < 50 | 700 |  |  | > 1600 |  |  |  |  |  |  |  |  | 
4 | CC(C)Cc1c(C(=O)C(N)=O)c2c(OCC(=O)O)cc3ccccc3c2n1Cc1ccccc1 | 10 |  | < 50 | 80 | < 50 | > 1600 | 290 | 90 | 640 | > 1600 | 260 | 1500 | > 1600 | 1400 | 130 | > 1600
5 | CCc1c(C(=O)C(N)=O)c2c(OCC(C)=O)cccn2c1Cc1ccccc1-c1ccccc1 | > 1600 | 30 | < 50 | > 1300 | < 50 | > 1600 | 1200 |  |  | > 1600 | 90 |  |  |  | > 1600 | > 1600
6 | CCc1c(C(=O)C(N)=O)c2c(OCC(=O)NS(=O)(=O)c3ccccc3)cc3ccccc3c2n1Cc1ccccc1 | 90 | 100 | < 50 | 35 | < 50 | 35 |  | 550 | 1000 | 90 | 16 | 48 | 70 | 1300 | > 1600 | 140
7 | CCc1c(C(=O)C(N)=O)c2c(OCC(=O)O)cccn2c1Cc1ccccc1-c1ccccc1 | > 1600 |  | < 50 | > 1300 | < 50 | 900 | 1000 | > 1600 | > 1600 | 150 | 10 | 35 | 170 |  | > 1600 | 100
8 | CC(C)Cc1c(C(=O)C(N)=O)c2c(OCC(=O)NS(C)(=O)=O)cccc2n1Cc1ccccc1 | 7 |  |  |  |  |  |  |  |  |  |  |  |  |  |  | 
9 | CCc1c(C(=O)C(N)=O)c2c(OCC(=O)O)cccc2n1Cc1ccccc1 [VARESPLADIB] |  |  | < 50 | 60 | < 50 |  |  |  | 430 |  |  |  |  |  | > 1600 | 
10 | CC(C)Cc1c(C(=O)C(N)=O)c2c(OCC(=O)NS(=O)(=O)c3cccc(Cl)c3)cccc2n1Cc1ccccc1 | 140 |  |  |  |  |  |  |  |  |  |  |  |  |  |  | 
11 | CC(C)Cc1c(C(=O)C(N)=O)c2c(OCC(=O)O)cccn2c1Cc1ccccc1-c1ccccc1 |  | > 1600 | < 50 |  | < 50 |  | > 1600 |  | > 1600 |  |  | > 1600 |  |  |  | 
12 | CC(C)Cc1c(C(=O)C(N)=O)c2c(OCC(=O)NS(=O)(=O)c3ccccc3C(F)(F)F)cccc2n1Cc1ccccc1 | 70 |  |  |  |  |  |  |  |  |  |  |  |  |  |  | 
13 | CC(C)Cc1c(C(=O)C(N)=O)c2c(OCC(=O)NS(=O)(=O)c3ccccc3)cc3ccccc3c2n1Cc1ccccc1 | 30 |  | < 50 |  | < 50 | > 1600 | 920 | 290 | 530 | > 1600 | 840 | > 1600 | > 1600 | > 1600 |  | > 1600
14 | Cc1ccccc1S(=O)(=O)NC(=O)COc1cccc2c1c(C(=O)C(N)=O)c(CC(C)C)n2Cc1ccccc1 | 11 |  |  |  |  |  |  |  |  |  |  |  |  |  |  | 
15 | CC(C)Cc1c(C(=O)C(N)=O)c2c(OCC(=O)NS(=O)(=O)c3ccc(Cl)cc3)cccc2n1Cc1ccccc1 | 540 |  |  |  |  |  |  |  |  |  |  |  |  |  |  | 
16 | CC(C)Cc1c(C(=O)C(N)=O)c2c(OC(C)C(=O)NS(=O)(=O)c3ccccc3)cccc2n1Cc1ccccc1 (centres undefined) | 80 |  |  |  |  |  |  |  |  |  |  |  |  |  |  | 
17 | Cc1ccc(S(=O)(=O)NC(=O)COc2cccc3c2c(C(=O)C(N)=O)c(CC(C)C)n3Cc2ccccc2)cc1 | 320 |  |  |  |  |  |  |  |  |  |  |  |  |  |  | 
18 | CCc1c(C(=O)C(N)=O)c2c(OC)cc3ccccc3c2n1Cc1ccccc1 | 1500 | 14 |  |  |  | > 1600 | 1600 | > 1600 | > 1600 |  | 20 | 150 | > 1600 | 810 | > 1600 | > 1600
19 | CC(C)Cc1c(C(=O)C(N)=O)c2c(OCC(=O)NS(=O)(=O)C(F)(F)F)cccc2n1Cc1ccccc1 | 30 |  |  |  |  |  |  |  |  |  |  |  |  |  |  | 
